Reference: ChEMBL document CHEMBL4428072, “Pharmacophore Model To Discover OX1 and OX2 Orexin Receptor Ligands” (J Med Chem, 2016)
The source made the active and inactive calls. The calls are words filed in the database; no cut-off is given here.

Assays:
[1] = molecular target: T1, Orexin/Hypocretin receptor type 1 (Homo sapiens) (UniProt O43613); assay: Antagonist activity at human OX1 receptor expressed in CHO cells assessed as inhibition of orexin A-induced Ca2+ elevation at 5 uM after 30 mins by FLIPR calcium 4 assay; assay type: functional, cell-based
T1 sequence (whole entry): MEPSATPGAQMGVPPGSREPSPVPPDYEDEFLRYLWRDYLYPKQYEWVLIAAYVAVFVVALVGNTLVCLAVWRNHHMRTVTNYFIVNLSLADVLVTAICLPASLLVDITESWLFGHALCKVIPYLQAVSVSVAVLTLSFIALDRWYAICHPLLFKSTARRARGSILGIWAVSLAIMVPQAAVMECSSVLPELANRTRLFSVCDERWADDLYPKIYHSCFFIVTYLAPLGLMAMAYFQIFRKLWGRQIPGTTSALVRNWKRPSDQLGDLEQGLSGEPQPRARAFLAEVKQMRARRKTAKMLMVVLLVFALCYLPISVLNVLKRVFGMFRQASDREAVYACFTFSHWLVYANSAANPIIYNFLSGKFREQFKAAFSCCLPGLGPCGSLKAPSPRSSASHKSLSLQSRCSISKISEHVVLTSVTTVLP
Procedure, shortened: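 Screening second round: after the 5 μM compound agonist read in CHO-hOX1 cells, 0.3 nM orexin-A was added at 30 s to all wells and the inhibition of the Ca2+ response was read by Calcium 4 fluorescence at 37 °C. Vehicle controls were included in each column. Tested once in triplicate.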

[2] = molecular target: T1, Orexin/Hypocretin receptor type 1 (Homo sapiens); assay: Ratio of Ki for human OX1 receptor expressed in […] assessed as inhibition of orexin A-induced Ca2+ elevation to Ki for human OX1 receptor expressed in CHO cells by [125I]-orexin A displacement assay
[3] = molecular target: T1, Orexin/Hypocretin receptor type 1 (Homo sapiens); assay: Agonist activity at human OX1 receptor expressed in CHO cells assessed as induction of Ca2+ elevation at 5 uM after 30 mins by FLIPR calcium 4 assay relative to orexin-A; assay type: functional, cell-based
Procedure, shortened: (§1)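 Screening in CHO-hOX1 or CHO-hOX2 cells loaded with Calcium 4 dye in HBM (137 mM NaCl, 20 mM Hepes, 1 mM CaCl2, pH 7.4) + probenecid. Fluorescence at 485/525 nm, 37 °C. 30 s baseline, compound added to 5 μM final and read for 120 s; the delayed response was read 30 min after addition for 30 s. Tested once in triplicate; % of full orexin-A activation.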

[4] = molecular target: T2, Orexin receptor type 2 (Homo sapiens) (UniProt O43614); conditions: CHO, at 5 µM
T2 sequence (whole entry): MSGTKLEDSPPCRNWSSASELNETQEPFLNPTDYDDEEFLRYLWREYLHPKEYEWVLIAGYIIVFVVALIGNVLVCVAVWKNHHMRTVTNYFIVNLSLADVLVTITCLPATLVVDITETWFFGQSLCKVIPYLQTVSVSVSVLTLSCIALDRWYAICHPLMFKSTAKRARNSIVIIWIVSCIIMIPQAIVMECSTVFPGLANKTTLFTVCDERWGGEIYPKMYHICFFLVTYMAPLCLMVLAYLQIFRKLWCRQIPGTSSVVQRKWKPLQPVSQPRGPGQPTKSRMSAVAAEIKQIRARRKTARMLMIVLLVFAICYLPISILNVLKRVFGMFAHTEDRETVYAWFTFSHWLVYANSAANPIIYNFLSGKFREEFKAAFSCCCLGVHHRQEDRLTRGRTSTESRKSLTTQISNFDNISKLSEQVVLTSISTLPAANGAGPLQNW

[5] = molecular target: T1, Orexin/Hypocretin receptor type 1 (Homo sapiens); assay: Displacement of [125I]-orexin A from human OX1 receptor expressed in […] at 10 uM after 90 mins by scintillation counting
[6] = molecular target: T2, Orexin receptor type 2 (Homo sapiens); conditions: CHO, at 10 µM
Orexin receptor type 2 [7] = molecular target: T3, Orexin receptor type 2 (Homo sapiens, UniProt O43614); assay: Displacement of [125I]-orexin A from human OX2 receptor expressed in […] after 90 mins by scintillation counting
T3 sequence (O43614 whole entry): T2 sequence (whole entry)
Procedure, shortened: (§2)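 Intact CHO-hOX1 or CHO-hOX2 cells in HBM + 0.1% stripped BSA + 30 μM dyngo 4a, preincubated 10 min (10 μM antagonist used to define nonspecific binding). 0.05 nM [125I]-orexin-A added with compound (10 nM–100 μM, 10-fold series). Incubated 90 min at room temperature, wells dried, scintillation counted. At least three experiments; IC50/Ki by nonlinear fitting.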

[8] = molecular target: T4, Orexin/Hypocretin receptor type 1 (Homo sapiens, UniProt O43613); assay: Antagonist activity at human OX1 receptor expressed in […] assessed as inhibition of orexin A-induced Ca2+ elevation after 30 mins in presence of orexin A by FLIPR calcium 4 assay; assay type: functional, cell-based
T4 sequence (O43613 whole entry): T1 sequence (whole entry)
Procedure, shortened: (§3)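 Functional inhibition in CHO-hOX1 or CHO-hOX2 cells. Antagonist (10 nM–100 μM, 10-fold series) preincubated 10 min at 37 °C, then 0.3 nM orexin-A added. Ca2+ measured with Calcium 4 dye at 485/525 nm. Ki derived from inhibition of the orexin-A response. Three independent experiments in quadruplicate; mean ± SEM.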

Orexin receptor type 2 [9] = molecular target: T3, Orexin receptor type 2; assay: Antagonist activity at human OX2 receptor expressed in […] assessed as inhibition of orexin A-induced Ca2+ elevation […] in presence of orexin A by FLIPR calcium 4 assay; assay type: functional, cell-based; procedure, shortened: as §3
[10] = molecular target: T1, Orexin/Hypocretin receptor type 1 (Homo sapiens); assay: Agonist activity at human OX1 receptor expressed in […] assessed as induction of Ca2+ elevation at 10 uM after 30 mins by FLIPR calcium 4 assay relative to orexin-A; assay type: functional, cell-based
Procedure, shortened: (§4)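 CHO-hOX1 or CHO-hOX2 cells plated overnight at 1.5 × 10^4 cells/well, loaded with Calcium 4 dye in HBM + probenecid for 60 min at 37 °C. Fluorescence read at 485/525 nm, 37 °C. 30 s baseline, then compound at 10 μM (tested twice in validation; thrice at 1 and 10 μM in quadruplicate in characterization). Response expressed as % of orexin-A maximal response; background response measured within each experiment.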

[11] = molecular target: T2, Orexin receptor type 2 (Homo sapiens); assay: Agonist activity at human OX2 receptor expressed in CHO cells assessed as induction of Ca2+ elevation at 5 uM after 2 mins by FLIPR calcium 4 assay relative to orexin-A; assay type: functional, cell-based; procedure, shortened: as §1
[12] = molecular target: T2, Orexin receptor type 2 (Homo sapiens); assay: Agonist activity at human OX2 receptor expressed in […] assessed as induction of Ca2+ elevation at 10 uM after 30 mins by FLIPR back ground response; assay type: functional, cell-based; procedure, shortened: as §4
CHO = assay: Induction Ca2+ levels in CHO cells at 1 uM by FLIPR calcium 4 assay; assay type: functional, cell-based; conditions: Cricetulus griseus
Procedure, shortened: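 Control CHO cells lacking orexin receptors, loaded with Calcium 4 dye in HBM + probenecid for 60 min at 37 °C. Compound added (1 and 10 μM) and the Ca2+ fluorescence response read at 485/525 nm at 37 °C.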

[13] = molecular target: T1, Orexin/Hypocretin receptor type 1 (Homo sapiens); assay: Agonist activity at human OX1 receptor expressed in […] assessed as induction of Ca2+ elevation at 10 uM after 30 mins by FLIPR back ground response; assay type: functional, cell-based; procedure, shortened: as §4
[14] = molecular target: T1, Orexin/Hypocretin receptor type 1 (Homo sapiens); assay: Agonist activity at human OX1 receptor expressed in CHO cells assessed as induction of Ca2+ elevation at 5 uM after 2 mins by FLIPR calcium 4 assay relative to orexin-A; assay type: functional, cell-based; procedure, shortened: as §1
[15] = molecular target: T2, Orexin receptor type 2 (Homo sapiens); assay: Agonist activity at human OX2 receptor expressed in […] assessed as induction of Ca2+ elevation at 10 uM after 30 mins by FLIPR calcium 4 assay relative to orexin-A; assay type: functional, cell-based; procedure, shortened: as §4
Homo sapiens [16] = organism: Homo sapiens; assay: Ratio of Ki for human OX1 receptor expressed in CHO cells to Ki for human OX2 receptor expressed in CHO cells by Ca2+ elevation based assay; assay type: cell-based; procedure, shortened: as §3
[17] = molecular target: T1, Orexin/Hypocretin receptor type 1 (Homo sapiens); assay: Agonist activity at human OX1 receptor expressed in CHO cells assessed as induction of Ca2+ elevation at 10 uM after 30 mins in presence of TCS-1102 by FLIPR calcium 4 assay relative to orexin-A; assay type: functional, cell-based
Procedure, shortened: (§5)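 Agonist Ca2+ read in CHO-hOX1 or CHO-hOX2 cells loaded with Calcium 4 dye at 37 °C. Compound at 10 μM was added with or without 10 μM orexin antagonist to define the receptor-specific response. Expressed as % of full orexin-A response, taken from orexin-A concentration–response curves run in each experiment.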

Homo sapiens [18] = organism: Homo sapiens; assay: Ratio of Ki for human OX1 receptor expressed in […] to Ki for human OX2 receptor expressed in […] by [125I]-orexin A displacement assay; assay type: cell membranes; procedure, shortened: as §2
[19] = molecular target: T2, Orexin receptor type 2 (Homo sapiens); assay: Agonist activity at human OX2 receptor expressed in CHO cells assessed as induction of Ca2+ elevation at 10 uM after 30 mins in presence of TCS-1102 by FLIPR calcium 4 assay relative to orexin-A; assay type: functional, cell-based; procedure, shortened: as §5

| Structure (SMILES) | inhibition [1] [%] | Ratio Ki [2] | Activity [3] | inhibition [4] [%] | inhibition [5] [%] | inhibition [6] [%] | IC50 (Orexin receptor type 2 [7]) [nM] | Ki (Orexin receptor type 2 [7]) [nM] | Ki [8] [nM] | Ki (Orexin receptor type 2 [9]) [nM] | Activity [10] [%] | Activity [11] | fold change (FC) [12] | Activity (CHO) | fold change (FC) [13] | Activity [14] | other results |
| --- | --- | --- | --- | --- | --- | --- | --- | --- | --- | --- | --- | --- | --- | --- | --- | --- | --- |
| C=CCN1C(=O)C2(Nc3ccccc3C(=O)N2c2ccccc2OC)c2ccccc21 (centres undefined) | > 20 | 2 to 9 | Active | > 20 | > 50 | > 50 | 700 | 1000 | 21600 | 1200 |  |  |  |  |  |  |  |
| COc1ccc(CCNC(=O)Cn2c(-c3nonc3N)nc3ccccc32)cc1OC | > 20 | 2 to 9 | Active | > 20 | > 50 | > 50 | 500 | 800 | 13100 | 900 |  |  |  |  |  |  |  |
| COc1ccccc1OCCNC[C@@H](O)COc1cccc2[nH]c3ccccc3c12 [(R)-Carvedilol] |  |  | Active |  | > 70 | > 70 | 900 | 1400 |  |  | 6.3 | Active | 1.4 to 2.2 | inactive | 3.3 | Active | Activity [15]: 1 to 3.7% |
| O=C(CSc1nnc(-c2cccs2)n1Cc1ccco1)Nc1ccc2c(c1)OCCO2 | > 20 | 2 to 9 | Active | > 20 | > 50 | > 50 | 130 | 200 | 6000 | 300 |  |  |  |  |  |  | Ratio Ki (Homo sapiens [16]): 20 |
| CCOC(=O)c1c(NC(=O)C(C)Sc2nnc(CNC(=O)c3cc(OC)cc(OC)c3)n2-c2ccccc2OC)sc2c1CCC2 (centres undefined) | > 20 | 2 to 9 | Active | > 20 | > 50 | > 50 | 700 | 1100 | 7000 | 1000 |  |  |  |  |  |  |  |
| Cc1ccc(C(O)(C(=O)NNc2cc(Cl)ccc2Cl)c2ccc(C)cc2)cc1 | > 20 | 2 to 9 | Active | > 20 | > 50 | > 50 | 800 | 1300 | 10300 | 1700 |  |  |  |  |  |  |  |
| CC(/C=C/c1ccccc1)=N/Nc1nc(Nc2ccccc2)nc(-n2nc(C)cc2C)n1 |  |  | Active |  | 20 to 40 | 20 to 40 | 11800 | 17800 |  |  | 5.4 | Active | 1.4 to 2.2 | inactive | 2.8 | Active | Activity [17]: 2.1%; Activity [15]: 1 to 3.7% |
| COc1ccc(N(CC(=O)NC(C)c2ccccc2)S(=O)(=O)c2ccc(OC)c(OC)c2)cc1 (centres undefined) | > 20 | 2 to 9 | Active | > 20 | > 50 | > 50 | 70 | 100 | 46700 | 100 |  |  |  |  |  |  | Ratio Ki (Homo sapiens [16]): 50 |
| Cc1cccc2c1[nH]c1nc(N/N=C\c3c4ccccc4cc4ccccc34)nnc12 | > 20 |  | Active |  | > 50 |  |  |  | 16200 |  |  |  |  |  |  |  |  |
| COC(=O)CN(C(C)=O)C(c1ccccc1)c1cc(Br)ccc1NC(=O)c1ccccc1Cl (centres undefined) |  |  | Active |  | > 70 | > 70 | 1700 | 2500 |  |  | 7.3 | Active | 1.4 to 2.2 | inactive | 3.4 | Active | Activity [15]: 1 to 3.7%; Ratio Ki (Homo sapiens [18]): 10 |
| COc1ccc(Nc2nc(NCc3ccco3)nc(N/N=C\c3cc(Br)c(O)c(Br)c3)n2)cc1 |  |  | Active |  | 20 to 40 | 20 to 40 |  |  |  |  | 2.7 | Active | 1.4 to 2.2 | inactive | 1.9 | Active | Activity [19]: 3.5% |
